An excerpt weighted towards active compounds, which were near 0.85% of everything screened.
CRFR2-BP ag = agonists of CRF-BP/CRF-R2 complex, primary screen, cell-based, HEK293, calcium dye fluorescence, uHTS; CRF-binding protein / CRF receptor 2 complex (human); calcium dye fluorescence (FLIPR); percent of saturating CRF peptide response; activation, % at 13.2 µM; 350,000 compounds, 0.46% hits;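 active means activation of at least 50%, plus an integration ratio under a set limit after plate pattern correction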;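 further: plate controls were neutral control wells without compound for no effect and CRF at EC100 for full effect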
TRPML3 ag = human TRPML3 channel agonists, primary screen, cell-based, HEK293 TRPML3-YFP, Fluo-8 calcium fluorescence, 3 µM; Mucolipin-3 (Homo sapiens), Q8TDD5; 100% = the carbachol control signal; activation, % at 3 µM; 220,000 compounds, 0.29% hits;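 active means activation above its plate's cutoff, the mean activation of the plate's test wells plus 3 SD, cut at about 12% in these data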;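 further: 0% = DMSO only wells and 100% = carbachol wells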
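system = HEK293 cells stably carrying human TRPML3-YFP | doses = one concentration, 3 µM nominal, 0.3% DMSO | timing = dye loading 1 h 37 °C then 30 min ambient, 125 s read | detection = Fluo-8 calcium dye fluorescence, ex 470-495, em 515-575 nm | benchmarks = high control carbachol 87 µM, low control DMSO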
V1aR counter = agonists of human V1a receptor, primary screen, counter-screen for OXTR agonist project, fluorescence, CHO-V1R cells | Vasopressin V1a receptor (Homo sapiens), P37288 | Fluo-8 calcium fluorescence, agonist mode; 0% DMSO, 100% 3 nM vasopressin | activation, % at 3 µM | 320,000 compounds, 0.25% hits | AID 2797, 2010;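 active means activation above the mean activation of all tested compounds plus 3 SD, per screening run, cut at about 20% in these data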;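 further: signal is peak over basal fluorescence ratio across a 100 second FLIPR read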
TRPN1 ag = zebrafish TRPN1 channel agonists, primary screen, cell-based, HEK293, calcium fluorescence | transient receptor potential cation channel N1 (TRPN1/NompC), Danio rerio | HEK293 zebrafish TRPN1-YFP, Fluo-8 calcium fluorescence; 100% = response to 87 µM carbachol | activation, % at 3 µM | 220,000 compounds, 0.18% hits | AID 1424, 2008;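 active means activation above its plate's cutoff, the mean activation of test wells on that plate plus 3 SD, cut at about 19% in these data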;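 further: 0% = DMSO alone and 100% = 87 µM carbachol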
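Material – zebrafish TRPN1-YFP in HEK293 cells · Doses – 3 µM single point · Schedule – dye 1 h 37 °C plus 30 min RT · Signal – Fluo-8 calcium fluorescence, excitation 470-495 nm, emission 515-575 nm · Read-out – % activation versus carbachol response · Control set – carbachol high, DMSO low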
OXTR agonist = human OXTR agonists, primary screen, fluorescence, CHO-OTR cells, Fluo-8 calcium | AID 2435, 2010 | 320,000 compounds, 0.32% hits | activation, % at 3 µM | Fluo-8 calcium fluorescence; normalized: DMSO 0%, oxytocin 100%;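 active means activation above the mean of all tested compounds plus 3 SD, cutoff set per screening run, cut at about 20% in these data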;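 further: peak over basal fluorescence ratio from a 100 s FLIPR kinetic read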
Target sequence (P30559 whole entry, looked up): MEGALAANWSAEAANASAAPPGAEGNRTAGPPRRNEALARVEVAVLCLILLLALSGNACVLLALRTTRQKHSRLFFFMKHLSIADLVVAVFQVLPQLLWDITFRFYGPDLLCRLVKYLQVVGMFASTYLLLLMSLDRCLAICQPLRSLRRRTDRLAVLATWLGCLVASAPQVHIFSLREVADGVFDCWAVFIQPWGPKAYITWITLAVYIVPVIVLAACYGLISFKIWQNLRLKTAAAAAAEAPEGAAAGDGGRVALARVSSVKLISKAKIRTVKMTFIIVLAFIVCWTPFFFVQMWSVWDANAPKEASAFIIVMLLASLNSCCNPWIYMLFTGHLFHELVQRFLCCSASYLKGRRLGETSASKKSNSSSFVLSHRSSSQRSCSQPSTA
OXTR potentiator = human OXTR potentiators, primary screen, fluorescence, CHO-OTR cells, Fluo-8 calcium | Fluo-8 calcium fluorescence, potentiator mode; 0% = oxytocin EC15, 100% = EC100 | activation, % at 3 µM | 320,000 compounds, 0.061% hits | AID 2445, 2010;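 active means activation above that plate's cutoff, the mean activation of tested compounds plus 3 SD, cut at about 6.6% in these data, passing the limit was not always enough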;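 further: 100% uses oxytocin at 75 nM as the full agonist control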
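test system = CHO-OTR cells, human receptor | compound = single-point 3.0 µM | schedule = 6 min compound pre-incubation at room temperature, 100 s kinetic read | signal = Fluo-8 no-wash calcium dye fluorescence, excitation 470-495 nm, emission 515-575 nm | repeats = single well per compound, singlicate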
OXTR agonist cf = human OXTR agonists, confirmation, fluorescence, CHO-OTR cells, triplicate; 390 compounds, 20% hits; activation, % at 3 µM; shares compounds with OXTR agonist; Fluo-8 calcium fluorescence, agonist; AID 434963, 2010;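 active means mean activation above about 20% derived from the earlier single-dose screen, limit read from the data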;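 further: peak over minimum fluorescence ratio per well during a 100 second FLIPR read; 0% = DMSO alone and 100% = oxytocin high control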
V1aR counter 3x = V1a receptor agonists, calcium signal, counter-screen for OXTR agonist project, triplicate, fluorescence, CHO-V1R cells; Fluo-8 calcium fluorescence; activation, % at 3 µM; 390 compounds, 10% hits; shares compounds with OXTR agonist; AID 434991, 2010;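 active means mean activation over triplicate exceeds the hit threshold set in the earlier primary screen, cut at about 20% in these data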;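 further: peak over basal fluorescence ratio within a 100 second read; 0% = DMSO alone and 100% = 3 nM vasopressin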
The depositor's hits bear a star; . = not tested or not shown.

SMILES	CRFR2-BP ag	TRPML3 ag	V1aR counter	TRPN1 ag	OXTR agonist	OXTR potentiator	OXTR agonist cf	V1aR counter 3x
Cc1cccc(CCN2C(Nc3ccccc3)=NC[C@@H]2CC(C)C)c1	111*	.	16	.	21*	-19	16	21*
COc1ccc(/C=C/C(=O)NC(=S)NNC(=O)c2cccs2)cc1	0	1	17	1	26*	-35	6	8
CCc1ccccc1NC(=O)CNC(=O)c1cccc(S(=O)(=O)N2CCN(Cc3ccccc3)CC2)c1	-3	.	1	.	-1	-7	.	.
CCOC(=O)[C@@H](C)N(C(=O)OC(C)(C)C)S(=O)(=O)N(Cc1ccccc1)[C@H](C(=O)OC)C(C)C	5	.	.	.	.	.	.	.
Nc1cc(=O)[nH]c(SCc2ccc(Cl)cc2Cl)n1	0	.	14	.	22*	-22	11	10
CC1CN(C(=O)CSc2nnc(-c3ccccc3)o2)CC(C)O1 (configuration not stated)	1	.	0	.	-1	-1	.	.
COCCNC(=O)/C(C#N)=C/c1ccc(N2CCOCC2)o1	42	2	10	5	6	-6	.	.
Cc1cc(C)n(NC(=S)NC2CCCC2)c(=O)c1C#N	0	0	1	0	0	-3	.	.
COC(=O)c1cccc(NC(=S)NCc2ccc(Cl)cc2)c1	7	9	20	15	21*	-13	15	11
CNC(=O)NC(=O)COc1c(F)c(F)cc(F)c1F	0	1	0	1	1	-3	.	.
Cc1ccccc1-n1sc2cc(F)ccc2c1=O	27	8	16	12	23*	-8	14	15
CN1CCN(c2ccc(C(F)(F)F)cc2NC(=O)c2ccco2)CC1	3	.	6	.	2	-3	.	.
CNc1nc2cc([N+](=O)[O-])c([N+](=O)[O-])cc2nc1NC	65*	9	11	27*	26*	-11	23*	16
COC(=O)c1cc(S(=O)(=O)N(C)C2CCCCC2)oc1C	0	4	-1	-2	-3	-8	.	.
C[C@H]1CC[C@H]2C(=O)N[C@H](Cc3ccccc3)C(=O)N2[C@@H]1c1ccccc1	-2	0	0	1	30*	-15	5	-1
CCc1ccccc1OC[C@@H](O)CN[C@H]1CCCc2ccccc21	-3	.	14	.	22*	-19	10	7
C=CCC[C@@H](Cc1ccc(F)cc1)C(=O)OC[C@@H](NC(=O)[C@H](CC=C)CC(=O)NCCO)C(C)(C)C	-2	.	0	.	-1	2	.	.
CCOC(=O)C1CCCN(C(=O)c2cc3ccc(OC)cc3[nH]2)C1 (configuration not stated)	0	.	.	.	.	.	.	.
CC1=C(C(=O)Nc2ccc(CC(=O)NCc3ccc(OC(C)C)cc3)cc2)SCCO1	0	.	1	.	1	-12	.	.
c1ccc2c(c1)CCCN2Cc1nnnn1CC1CCCO1 (configuration not stated)	7	1	1	3	1	-3	.	.
C[C@H]1Cn2cnc(C(=O)NCC(=O)OC(C)(C)C)c2C(=O)N1	-1	.	.	.	.	.	.	.
COc1cc(CNCCc2c[nH]c3ccccc23)ccc1OCc1ccccc1F	6	1	11	0	22*	-10	13	5
CSc1ccc(/C=C(/NC(=O)c2ccc(C)cc2)C(=O)Nc2cccc(C)c2)cc1	2	1	0	4	1	-5	.	.
CCCCCC(=O)N1C[C@@H](O)[C@H](n2cc(COC(=O)c3ccccc3)nn2)C[C@@H]1c1ccc(OC)cc1	0	.	.	.	.	.	.	.
Cc1nc2ccccc2n2c(O)c(CC(=O)O)cc12	89*	1	15	0	24*	2	1	2
SMILES	CRFR2-BP ag	TRPML3 ag	V1aR counter	TRPN1 ag	OXTR agonist	OXTR potentiator	OXTR agonist cf	V1aR counter 3x
NS(=O)(=O)c1cccc(NS(=O)(=O)c2cccc(C(F)(F)F)c2)c1	0	1	1	2	0	4	.	.
Cc1cc(C)nc(/N=C(\N)Nc2ccc(CC(=O)OC(C)C)cc2)n1	101*	.	18	.	26*	-23	8	12
COc1ccc(CNCCC(c2ccccc2)c2ccc3c(c2)OCO3)cc1 (configuration not stated)	-1	0	16	-1	22*	-10	16	14
Cc1sc(NC(=S)NC(=O)c2ccccc2)c(C#N)c1C	-1	0	1	-1	1	-17	.	.
CCn1cc(CN2CCCC(C(=O)Nc3ccc(-c4cscn4)cc3)C2)cn1 (configuration not stated)	5	.	1	.	2	4	.	.
CCC(C)NC(=O)[C@H]1N2C(=O)c3c(ccc(OC)c3OC)C2SC1(C)C (some centres not stated)	0	.	0	.	-1	-18	.	.
CCC1(c2ccc(F)cc2)NC(=O)N(CC(=O)Nc2ccc(N3CCCCC3)cc2)C1=O (configuration not stated)	44	.	15	.	27*	-18	16	14
O=C(OCCN1C(=O)c2cccc3c(N4CCOCC4)ccc(c23)C1=O)c1cc(Cl)cc(Cl)c1	.	2	.	4	.	.	.	.
Cc1ccc(Oc2ccc(OCC(=O)OC3CCS(=O)(=O)C3)cc2)cc1 (configuration not stated)	.	2	16	3	25*	-16	2	6
CN1CCN(C2Cc3ccccc3Sc3cc(C(F)(F)F)ccc32)CC1 (configuration not stated)	1	.	10	.	24*	-4	12	2
COc1ccc(CNc2ncnc3c2[nH]c2ccccc23)cc1	15	11	16	15	26*	-16	22*	18
N#C/C(=C\c1ccc(N2CCOCC2)o1)C(=O)NCCc1ccccc1	200*	14*	19	26*	21*	-14	23*	46*
CCOC(=O)/C(C#N)=C/C=C1\C=Cc2ccccc2N1CC	0	1	5	1	7	-1	.	.
CC(C)(C)N(NC(=O)Nc1ccc(Cl)c(Cl)c1)C(=O)c1ccccc1	-1	3	8	8	20*	-27	10	10

Assay outcomes as filed in PubChem.
